Source: ChEMBL document CHEMBL5058577, “EUbOPEN Chemogenomics Library 2 (Multiplex)” (2022)

Tested on: U2OS
Assay: Multiplex assay against U2OS
Format: toxicity, cell-based
Settings: human
Method in brief: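 Compound was added to live cells that had been stained at seeding with Hoechst33342, BioTracker Green Microtubule Cytoskeleton Dye, MitoTracker Red and Annexin V Alexa Fluor 680, and imaging followed on a CQ1 microscope at 37°C and 5% CO2. CellPathfinder machine-learning gating divided cells into Hoechst high-intensity objects or normal cells, normal cells into healthy, pyknosed or fragmented nuclei, and pyknosed cells into mitotic or apoptotic. Tubulin, mitochondrial-mass and membrane-permeability phenotypes are per cents of healthy-nucleus cells.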

[1] = 12 h, 1 µM, compound concentration 1 uM, replicate 1
[2] = 12 h, 1 µM, compound concentration 1 uM, replicate 2
[3] = 12 h, 10 µM, compound concentration 10 uM, replicate 1
[4] = 12 h, 10 µM, compound concentration 10 uM, replicate 2
[5] = 24 h, 1 µM, compound concentration 1 uM, replicate 1
[6] = 24 h, 1 µM, compound concentration 1 uM, replicate 2
[7] = 24 h, 10 µM, compound concentration 10 uM, replicate 1
[8] = 24 h, 10 µM, compound concentration 10 uM, replicate 2
[9] = 48 h, 1 µM, compound concentration 1 uM, replicate 1
[10] = 48 h, 1 µM, compound concentration 1 uM, replicate 2
[11] = 48 h, 10 µM, compound concentration 10 uM, replicate 1
[12] = 48 h, 10 µM, compound concentration 10 uM, replicate 2

## O=C(NCCNCC(O)COc1ccc(O)cc1)N1CCOCC1.O=C(NCCNCC(O)COc1ccc(O)cc1)N1CCOCC1.O=C(O)/C=C/C(=O)O (stereo unspecified) [XAMOTEROL FUMARATE]
[1]
  Population Apoptotic (%): 71%
  Population Fragmented Nuclei (%): 27%
  Population Healthy Nuclei (%): 66%
  Population Hoechst High Intensity Objects (%): 2%
  Population Membrane Permeable-Phenotype (%): 6%
  Population Mitochondria Different-Phenotype (%): 1%
  Population Mitotic Cells (%): 28%
  Population Normal (%): 97%
  Population Pyknosed Nuclei (%): 5%
  Population Tubulin-Different-Phenotype (%): 2%
  Total Cell Count: 265
[2]
  Population Apoptotic (%): 83%
  Population Fragmented Nuclei (%): 19%
  Population Healthy Nuclei (%): 68%
  Population Hoechst High Intensity Objects (%): 3%
  Population Membrane Permeable-Phenotype (%): 13%
  Population Mitotic Cells (%): 16%
  Population Normal (%): 96%
  Population Pyknosed Nuclei (%): 11%
  Population Tubulin-Different-Phenotype (%): 5%
  Total Cell Count: 110
[3]
  Population Apoptotic (%): 92%
  Population Fragmented Nuclei (%): 28%
  Population Healthy Nuclei (%): 60%
  Population Hoechst High Intensity Objects (%): 0%
  Population Membrane Permeable-Phenotype (%): 6%
  Population Mitochondria Different-Phenotype (%): 2%
  Population Mitotic Cells (%): 7%
  Population Normal (%): 99%
  Population Pyknosed Nuclei (%): 11%
  Population Tubulin-Different-Phenotype (%): 4%
  Total Cell Count: 239
[4]
  Population Apoptotic (%): 100%
  Population Fragmented Nuclei (%): 15%
  Population Healthy Nuclei (%): 73%
  Population Hoechst High Intensity Objects (%): 4%
  Population Membrane Permeable-Phenotype (%): 4%
  Population Mitochondria Different-Phenotype (%): 3%
  Population Mitotic Cells (%): 0%
  Population Normal (%): 95%
  Population Tubulin-Different-Phenotype (%): 7%
  Total Cell Count: 118
[5]
  Population Apoptotic (%): 85%
  Population Fragmented Nuclei (%): 24%
  Population Healthy Nuclei (%): 68%
  Population Hoechst High Intensity Objects (%): 0%
  Population Membrane Permeable-Phenotype (%): 5%
  Population Mitochondria Different-Phenotype (%): 0%
  Population Mitotic Cells (%): 15%
  Population Normal (%): 99%
  Population Pyknosed Nuclei (%): 6%
  Population Tubulin-Different-Phenotype (%): 1%
  Total Cell Count: 312
[6]
  Population Apoptotic (%): 80%
  Population Fragmented Nuclei (%): 18%
  Population Healthy Nuclei (%): 69%
  Population Hoechst High Intensity Objects (%): 1%
  Population Membrane Permeable-Phenotype (%): 10%
  Population Mitochondria Different-Phenotype (%): 4%
  Population Mitotic Cells (%): 20%
  Population Normal (%): 98%
  Population Pyknosed Nuclei (%): 11%
  Population Tubulin-Different-Phenotype (%): 5%
  Total Cell Count: 129
[7]
  Population Apoptotic (%): 89%
  Population Fragmented Nuclei (%): 22%
  Population Healthy Nuclei (%): 66%
  Population Hoechst High Intensity Objects (%): 1%
  Population Membrane Permeable-Phenotype (%): 6%
  Population Mitochondria Different-Phenotype (%): 2%
  Population Mitotic Cells (%): 10%
  Population Normal (%): 98%
  Population Pyknosed Nuclei (%): 10%
  Population Tubulin-Different-Phenotype (%): 2%
  Total Cell Count: 270
[8]
  Population Apoptotic (%): 78%
  Population Fragmented Nuclei (%): 16%
  Population Healthy Nuclei (%): 70%
  Population Mitotic Cells (%): 21%
  Population Pyknosed Nuclei (%): 12%
  Population Tubulin-Different-Phenotype (%): 6%
  Total Cell Count: 152
[9]
  Population Apoptotic (%): 90%
  Population Fragmented Nuclei (%): 18%
  Population Healthy Nuclei (%): 75%
  Population Hoechst High Intensity Objects (%): 1%
  Population Membrane Permeable-Phenotype (%): 4%
  Population Mitochondria Different-Phenotype (%): 2%
  Population Mitotic Cells (%): 9%
  Population Normal (%): 98%
  Population Pyknosed Nuclei (%): 6%
  Population Tubulin-Different-Phenotype (%): 2%
  Total Cell Count: 472
[10]
  Population Apoptotic (%): 91%
  Population Fragmented Nuclei (%): 23%
  Population Healthy Nuclei (%): 62%
  Population Hoechst High Intensity Objects (%): 2%
  Population Membrane Permeable-Phenotype (%): 6%
  Population Mitochondria Different-Phenotype (%): 3%
  Population Mitotic Cells (%): 8%
  Population Normal (%): 97%
  Population Pyknosed Nuclei (%): 13%
  Population Tubulin-Different-Phenotype (%): 4%
  Total Cell Count: 171
[11]
  Population Apoptotic (%): 89%
  Population Fragmented Nuclei (%): 18%
  Population Healthy Nuclei (%): 68%
  Population Hoechst High Intensity Objects (%): 1%
  Population Membrane Permeable-Phenotype (%): 2%
  Population Mitochondria Different-Phenotype (%): 1%
  Population Mitotic Cells (%): 10%
  Population Normal (%): 98%
  Population Pyknosed Nuclei (%): 12%
  Population Tubulin-Different-Phenotype (%): 2%
  Total Cell Count: 392
[12]
  Population Apoptotic (%): 94%
  Population Fragmented Nuclei (%): 17%
  Population Healthy Nuclei (%): 73%
  Population Hoechst High Intensity Objects (%): 2%
  Population Membrane Permeable-Phenotype (%): 4%
  Population Mitochondria Different-Phenotype (%): 4%
  Population Mitotic Cells (%): 5%
  Population Normal (%): 97%
  Population Pyknosed Nuclei (%): 9%
  Population Tubulin-Different-Phenotype (%): 6%
  Total Cell Count: 206
